IC50 and Activity data for 4 compounds are collected here from ChEMBL document CHEMBL4480389, “Chemoenzymatically synthesized ganglioside GM3 analogues with inhibitory effects on tumor cell growth and migration” (Eur J Med Chem, 2019).

Broadly, the IC50 is the concentration at which inhibition is half-maximal. Read a high IC50 as weaker potency.

For one test, the system named is K562. As to the kind of experiment: Antiproliferative activity against human K562 cells after 48 hrs by MTT assay. The following applies: K562, 48 h. Type of test: functional, cell-based. Put shortly:
(§1)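 Cells were seeded at 8×10^3 per well in RPMI-1640 with 10% heat-inactivated FBS. They were treated for 48 h at 37 °C, 5% CO2 with 20, 200, 400 or 1000 μM analogue, or DMSO vehicle. MTT (5 mg/mL solution) was added for 4 h, and absorbance was read at 570 nm. Viability was taken relative to vehicle control, as means ± SD of three independent experiments.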
For orientation: Formazan colour is commonly taken as a measure of viable cells.

The test system of a further test is HCCLM3. As to the kind of experiment: Antimigratory activity against human HCCLM3 cells at 50 uM after 48 hrs by wound healing assay. Type of test: functional, cell-based. Put shortly: (§2)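 Near-confluent monolayers (1.5×10^5 cells per well, RPMI-1640 with 10% FBS) were scratched with a pipette tip and washed twice with serum-free medium. They were then exposed for 48 h to analogue in fresh FBS-containing medium, with DMSO medium as control. Wounds were photographed, and migration was expressed as % of 0 h (wound width at endpoint/width at 0 h). Done in triplicate.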

For the next test, the system named is B16. As to the kind of experiment: Antimigratory activity against mouse B16 cells at 6.25 to 12.5 uM after 48 hrs by wound healing assay. The format is functional, cell-based. Put shortly: as §2
For a further test, the system named is HCT-116. As to the kind of experiment: Antiproliferative activity against human HCT116 cells after 48 hrs by MTT assay. The format is functional, cell-based. The settings on record: HCT-116, 48 h. In outline:
as §1

In another test the test system is B16-F10. As to the kind of experiment: Antimigratory activity against mouse B16F10 cells at 6.25 to 12.5 uM after 12 hrs by wound healing assay.

The source made the active and inactive calls. The rule behind the calls is not given here.

Turning to `CCCCCCCCCCCCC/C=C/[C@@H](O)[C@@H](N)CO[C@@H]1O[C@H](CO[C@]2(C(=O)O)C[C@H](O)[C@@H](NC(C)=O)[C@H]([C@H](O)[C@H](O)CO)O2)[C@H](O)[C@H](O)[C@H]1O`, the figures for the IC50 in the test with K562 and with HCT-116 were 206 µM and 130 µM, respectively. Moreover, the result with HCCLM3, with B16 and in the test on B16-F10 was Active.
Consider `CCCCCCCCCCCCC/C=C/[C@@H](O)[C@H](CO[C@@H]1O[C@H](CO[C@]2(C(=O)O)C[C@H](O)[C@@H](NC(C)=O)[C@H]([C@H](O)[C@H](O)CO)O2)[C@H](O)[C@H](O)[C@H]1O)NC(=O)CCCCCCCCCCCCCCCCC`, for which the IC50 with K562 stood at 396 µM; in the test with HCT-116, 86.2 µM. In the test on HCCLM3, the outcome was inactive. The result in the test with B16 and with B16-F10 was Active.
On to `CCCCCCCCCCCCC/C=C/[C@@H](O)[C@H](CO[C@H]1O[C@H](CO[C@]2(C(=O)O)C[C@H](O)[C@@H](NC(C)=O)[C@H]([C@H](O)[C@H](O)CO)O2)[C@@H](O)[C@H](O)[C@@H]1O)NC(=O)CCCCCCCCCCCCCCCCC`, for which the IC50 was found to be 160 µM with K562 and 64.2 µM in the test on HCT-116. In addition, the result in the test with HCCLM3 was inactive. Also, the outcome in the test with B16 and in the test on B16-F10 was Active.
As for `CCCCCCCCCCCCC/C=C/[C@@H](O)[C@@H](N)CO[C@H]1O[C@H](CO[C@]2(C(=O)O)C[C@H](O)[C@@H](NC(C)=O)[C@H]([C@H](O)[C@H](O)CO)O2)[C@@H](O)[C@H](O)[C@@H]1O`, the IC50 came to 148 µM with K562 and 182 µM in the test on HCT-116. Besides, the result in the test on HCCLM3, in the test on B16 and in the test with B16-F10 was Active.
